Four compounds from ChEMBL document CHEMBL1145494, “Covalent dimer species of beta-defensin Defr1 display potent antimicrobial activity against multidrug-resistant bacterial pathogens” (2007) can be followed below.

Values after ≈ are worked out from the molar mass of the structure shown. Residues, ends and D or L forms follow the SMILES beside them. A value given as a limit tells only on which side of the number the result lay.

In assay [1] the test system is Pseudomonas aeruginosa. As to the kind of experiment: Antibacterial activity against Pseudomonas aeruginosa PAO1. It is filed as functional. In outline: (§1)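 Bacteria grown to mid-log phase in Iso-Sensitest broth, diluted to 1 × 10^6 to 5 × 10^6 CFU/ml in 10 mM potassium phosphate, pH 7.4, with 1% (vol/vol) Iso-Sensitest broth. Peptide dilutions incubated with 100 μl of cells (1 × 10^5 to 5 × 10^5 CFU) at 37°C for 3 h. 10-fold dilutions plated and CFU counted next day. MBC = concentration giving >99.99% kill of inoculum. Triplicate on three occasions, mean taken.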

Assay [2] relates to Pseudomonas aeruginosa. Description: Antibacterial activity against meropenem and colistin-resistant Pseudomonas aeruginosa C3425. It is filed as functional. In outline: as §1
Assay [3] relates to Pseudomonas aeruginosa. Description: Antibacterial activity against tobramycin-resistant Pseudomonas aeruginosa H183. It is filed as functional. In outline: as §1
Assay [4] concerns Pseudomonas aeruginosa. As to the kind of experiment: Antibacterial activity against tobramycin-resistant Pseudomonas aeruginosa C4269. The class given is functional. In short, it runs like this:
as §1

Assay [5] has as its system Pseudomonas aeruginosa. As to the kind of experiment: Antibacterial activity against meropenem and tobramycin-resistant Pseudomonas aeruginosa C3781. The class given is functional. In short, it runs like this:
as §1

Assay [6] concerns Escherichia coli. As to the kind of experiment: Antibacterial activity against Escherichia coli ATCC 25922. The class given is functional. In outline: (§2)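 Mid-log cultures grown in Iso-Sensitest broth, diluted to 1 × 10^6 to 5 × 10^6 CFU/ml in 10 mM potassium phosphate with 1% (vol/vol) Iso-Sensitest broth, pH 7.4. Peptide at various concentrations was incubated with 1 × 10^5 to 5 × 10^5 CFU in 100 μl at 37°C for 3 h. 10-fold dilutions were plated and CFU counted next day. MBC was taken as >99.99% killing of the inoculum, as the mean of triplicates on three independent occasions.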

In assay [7] the test system is Burkholderia cepacia. As to the kind of experiment: Antibacterial activity against Burkholderia cepacia ATCC 25416. It is filed as functional. In short, it runs like this:
as §2

Assay [8] deals with Burkholderia cenocepacia. Description: Antibacterial activity against Burkholderia cenocepacia ATCC BAA-245. The class given is functional. In short, it runs like this:
as §2

Assay [9] deals with Stenotrophomonas maltophilia. As to the kind of experiment: Antibacterial activity against ciprofloxacin, meropenem and tobramycin-resistant Stenotrophomonas maltophilia C1980. It is filed as functional. In outline:
as §1

Assay [10] deals with Stenotrophomonas maltophilia. Description: Antibacterial activity against ciprofloxacin, meropenem and colistin-resistant Stenotrophomonas maltophilia C3625. It is filed as functional. In outline: as §1
Assay [11] deals with Stenotrophomonas maltophilia. Description: Antibacterial activity against meropenem and tobramycin-resistant Stenotrophomonas maltophilia C3627. It is filed as functional. In short, it runs like this: as §1
For assay [12], the system named is Bordetella bronchiseptica. As to the kind of experiment: Antibacterial activity against Bordetella bronchiseptica J3083. The class given is functional. In short, it runs like this: as §2
Assay [13] has as its system Ralstonia pickettii. As to the kind of experiment: Antibacterial activity against Ralstonia pickettii R4050/C3079. It is filed as functional. In short, it runs like this: as §2
The subject of assay [14] is Cupriavidus necator. Description: Antibacterial activity against Ralstonia eutropha ATCC 17697. The class given is functional. In short, it runs like this:
as §2

Assay [15] has as its system Acinetobacter baumannii. As to the kind of experiment: Antibacterial activity against Acinetobacter baumannii ATCC 19606. The class given is functional. In outline: as §2
Assay [16] deals with Enterococcus faecalis. As to the kind of experiment: Antibacterial activity against Enterococcus faecalis ATCC 700802. The class given is functional. In outline: as §2
The subject of assay [17] is Staphylococcus aureus. Description: Antibacterial activity against Staphylococcus aureus ATCC 25923. It is filed as functional. In short, it runs like this:
as §2

Assay [18] deals with Candida albicans. Description: Antifungal activity against Candida albicans J2922. The class given is functional.
The subject of assay [19] is Staphylococcus aureus. As to the kind of experiment: Antibacterial activity against ciprofloxacin and methicillin-resistant Staphylococcus aureus J2918.
For assay [20], the system named is Stenotrophomonas maltophilia. As to the kind of experiment: Antibacterial activity against ciprofloxacin and meropenem-resistant Stenotrophomonas maltophilia C3626.
Assay [21] concerns Pseudomonas aeruginosa. Description: Antibacterial activity against Pseudomonas aeruginosa in presence of 50 mM NaCl. It is filed as functional. In outline: (§3)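 P. aeruginosa PAO1 (1 × 10^5 CFU in 100 μl) in 10 mM potassium phosphate with 1% (vol/vol) Iso-Sensitest, pH 7.4, containing NaCl (0 to 200 mM). Challenged with peptide in doubling dilutions from 0 to 150 μg/ml at 37°C for 3 h, then plated for CFU. MBC (>99.99% killing) was determined at each NaCl concentration.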

The test system of assay [22] is Pseudomonas aeruginosa. Description: Antibacterial activity against Pseudomonas aeruginosa in presence of 100 mM NaCl. The class given is functional. In short, it runs like this: as §3
Assay [23] concerns Pseudomonas aeruginosa. Description: Antibacterial activity against Pseudomonas aeruginosa in presence of 150 mM NaCl. The class given is functional. In short, it runs like this:
as §3

The subject of assay [24] is Pseudomonas aeruginosa. Description: Antibacterial activity against Pseudomonas aeruginosa in presence of 200 mM NaCl. It is filed as functional. In outline: as §3

For the compound `CC[C@H](C)[C@H](NC(=O)CNC(=O)CNC(=O)[C@H](CC(N)=O)NC(=O)[C@H](CCCNC(=N)N)NC(=O)[C@@H](NC(=O)[C@H](CS)NC(=O)[C@@H](NC(=O)[C@@H](NC(=O)[C@@H]1CCCN1C(=O)[C@@H](N)CC(=O)O)C(C)C)[C@@H](C)O)[C@@H](C)CC)C(=O)N[C@@H](CS)C(=O)N[C@@H](CCC(N)=O)C(=O)N[C@@H](Cc1ccc(O)cc1)C(=O)N[C@@H](CCCNC(=N)N)C(=O)N[C@@H](CS)C(=O)N[C@H](C(=O)NCC(=O)N[C@@H](CC(C)C)C(=O)N[C@@H](CCCNC(=N)N)C(=O)N[C@@H](Cc1cnc[nH]1)C(=O)N[C@@H](CCCCN)C(=O)N[C@H](C(=O)NCC(=O)N[C@H](C(=O)N[C@@H](CS)C(=O)NCC(=O)N[C@@H](CO)C(=O)N1CCC[C@H]1C(=O)N[C@@H](Cc1ccccc1)C(=O)N[C@@H](CCCCN)C(=O)N[C@@H](CS)C(=O)N[C@@H](CS)C(=O)N[C@@H](CCCCN)C(=O)O)[C@@H](C)O)[C@@H](C)CC)[C@@H](C)CC` (H-DPVTCIRNGGICQYRCIGLRHKIGTCGSPFKCCK-OH), the MBC was 50 µg/mL (≈ 13.4 µM) in assay [1]; 50 µg/mL (≈ 13.4 µM) in assay [2]; 100 µg/mL (≈ 26.8 µM) in assay [3]; above 100 µg/mL in assay [4]; 100 µg/mL (≈ 26.8 µM) in [5]; above 100 µg/mL in assay [6]. The MBC in assay [7], in assay [8], in [9], in assay [10], in [11] and in assay [12] was above 100 µg/mL each time. Moreover, the MBC in assay [13] is above 100 µg/mL; in assay [14] it was above 100 µg/mL; in assay [15], 12.5 µg/mL (≈ 3.35 µM); in assay [16], 100 µg/mL (≈ 26.8 µM); in [17], above 100 µg/mL; in assay [18], 25 µg/mL (≈ 6.71 µM). In addition, the MBC in assay [19] and in [20] was above 100 µg/mL in each case.
Consider `CC[C@H](C)[C@H](NC(=O)CNC(=O)CNC(=O)[C@H](CC(N)=O)NC(=O)[C@H](CCCNC(=N)N)NC(=O)[C@@H](NC(=O)[C@H](Cc1ccc(O)cc1)NC(=O)[C@@H](NC(=O)[C@@H](NC(=O)[C@@H]1CCCN1C(=O)[C@@H](N)CC(=O)O)C(C)C)[C@@H](C)O)[C@@H](C)CC)C(=O)N[C@@H](CS)C(=O)N[C@@H](CCC(N)=O)C(=O)N[C@@H](Cc1ccc(O)cc1)C(=O)N[C@@H](CCCNC(=N)N)C(=O)N[C@@H](CS)C(=O)N[C@H](C(=O)NCC(=O)N[C@@H](CC(C)C)C(=O)N[C@@H](CCCNC(=N)N)C(=O)N[C@@H](Cc1cnc[nH]1)C(=O)N[C@@H](CCCCN)C(=O)N[C@H](C(=O)NCC(=O)N[C@H](C(=O)N[C@@H](CS)C(=O)NCC(=O)N[C@@H](CO)C(=O)N1CCC[C@H]1C(=O)N[C@@H](Cc1ccccc1)C(=O)N[C@@H](CCCCN)C(=O)N[C@@H](CS)C(=O)N[C@@H](CS)C(=O)N[C@@H](CCCCN)C(=O)O)[C@@H](C)O)[C@@H](C)CC)[C@@H](C)CC` (H-DPVTYIRNGGICQYRCIGLRHKIGTCGSPFKCCK-OH), for which the MBC turned out to be 6 µg/mL (≈ 1.58 µM) in assay [1]; 6 µg/mL (≈ 1.58 µM) in [2]; 6 µg/mL (≈ 1.58 µM) in assay [3]; 6 µg/mL (≈ 1.58 µM) in [4]; 6 µg/mL (≈ 1.58 µM) in [5]; 8 µg/mL (≈ 2.11 µM) in assay [6]. Further, the MBC in assay [7] was above 100 µg/mL; in [8], above 100 µg/mL; in assay [9], 12.5 µg/mL (≈ 3.3 µM); in assay [10] it was 6 µg/mL (≈ 1.58 µM); in assay [11] it was 6 µg/mL (≈ 1.58 µM); in assay [12], 6 µg/mL (≈ 1.58 µM). For the same compound, the MBC in assay [13] came out at 3 µg/mL (≈ 0.792 µM); in assay [14], 3 µg/mL (≈ 0.792 µM); in assay [15], 3 µg/mL (≈ 0.792 µM); in assay [16] it was 6 µg/mL (≈ 1.58 µM); in assay [17], 10 µg/mL (≈ 2.64 µM); in assay [18], 3 µg/mL (≈ 0.792 µM). Besides, the MBC is 6 µg/mL (≈ 1.58 µM) in assay [19] and 3 µg/mL (≈ 0.792 µM) in assay [20].
H-DPVTYIRNGGIAQYRAIGLRHKIGTAGSPFKCAK-OH: the MBC came to 25 µg/mL in assay [21], 25 µg/mL in assay [22], 50 µg/mL in assay [23] and 50 µg/mL in assay [24].
For the compound POLYMYXIN B, the MBC was determined as 0.5 µg/mL in assay [1]; 1 µg/mL in assay [2]; 1 µg/mL in assay [3]; 1 µg/mL in [4]; 0.5 µg/mL in assay [5]; 0.25 µg/mL in [6]. In addition, the MBC in assay [7] is above 512 µg/mL; in [8] it was above 512 µg/mL; in assay [9], 32 µg/mL; in assay [10], 32 µg/mL; in [11], 64 µg/mL; in assay [12] it was 0.12 µg/mL. The MBC in assay [13] is above 512 µg/mL; in assay [14], 128 µg/mL; in [15], 1 µg/mL; in assay [16], 256 µg/mL; in [17], 256 µg/mL; in [18] it was above 512 µg/mL.
